The array DNA melting data of Ke et al. (doi:10.1101/2024.01.08.574731)

Assays:
[1] = folding enthalpy; higher = less favourable; fluorescence melt of hairpins on a sequencing array, two-state fit; details: sodium 0.088 M
Outline: (§1)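 Melting temperature and folding enthalpy were obtained by bootstrapped two-state fitting. Fits used Cy3 fluorescence of library hairpins with annealed Cy3 and quencher oligos on a sequenced MiSeq flow cell, imaged in 50 mM Na-HEPES pH 8.0, 25 mM NaCl in 2.5 °C steps up to 60 °C and normalised to pre-quench Cy3 and control constructs. Four replicates were combined by inverse-variance weighting, and fitted temperatures were raised by 9.35 °C to match UV melts.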

[2] = melting temperature; fluorescence melt of hairpins on a sequencing array, two-state fit, raised by 9.35 °C to match UV melts; details: sodium 0.088 M
Outline: as §1

Row | Sequence | folding enthalpy [1] [kcal/mol] | Tm [2] [°C]
1 | GATTTTGGAAACAAAACC (.(((((....))))).) | -24.9 | 29.6
2 | GATCCTATCTAGGATC ((((((....)))))) | -37.3 | 52.7
3 | GATCATTCCAATGATC ((((((....)))))) | -33.9 | 50.4
4 | GATCCAGGATTGGATC ((((((....)))))) | -39.9 | 55.1
5 | GATCGTGATTACGATC ((((((....)))))) | -38.8 | 56
6 | GCGTTTGGAAACAAGCGC (((.(((....))).))) | -45.6 | 54.6
7 | GGCTTTGGAAACGAAGCC (((((.(....).))))) | -43.6 | 54
8 | GGCGTTGGAAACAGTGCC (((..((....))..))) | -28.2 | 42.6
9 | GGTCACGGAAACATGACC (((((.(....).))))) | -28.4 | 44.4
10 | GTCAGTGGAAACGTTGAC ((((..(....)..)))) | -21.1 | 34.9
11 | GCATGGGGAAACCCACGC ((.((((....)))).)) | -23.8 | 46.7
12 | GATCTGAGGACAGATC ((((((....)))))) | -26.1 | 46.3
13 | GGTGATGGAAACGTTACC (((.(.(....).).))) | -19.2 | 30.4
14 | GATCTATATCTAGATC ((((((....)))))) | -27.6 | 36.2
15 | GCAGTACGAAAGTAGTGC (((.(((....))).))) | -47 | 57.6
16 | GCTCTCCGAAAGGACAGC (((.(((....))).))) | -25.9 | 41.3
17 | GGAGCCGAAAGGCTATCC ((((((....)))..))) | -8.64 | 38.2
18 | GCGAGAAATCGC ((((....)))) | -21.5 | 52.5
19 | GTTGTGCCGAAAGGCAAC (((..(((....)))))) | -19.6 | 53
20 | GTGGAGGGAAACCTTCGC (.(.(((....))).).) | -26.7 | 34.1
21 | GCAAGCGAAAGCTCTGC ((((((....))).))) | -20 | 45.9
22 | GTGTTCGCGAAAGCGCAC (((..(((....)))))) | -18.1 | 45.2
23 | GCTAAGCGAAAGCTAAGC (((.(((....))).))) | -41.1 | 51.5

Row | Sequence | folding enthalpy [1] [kcal/mol] | Tm [2] [°C]
24 | GCCATCGAAAGATGCGGC ((((((....)))..))) | -16.6 | 49.2
25 | GATTACGGAAACGTAATC (((((((....))))))) | -50.2 | 55.5
26 | GCGGAGCGAAAGCCCTGC ((.(.((....)).).)) | -10.6 | 43.7
27 | GATCTATACCTAGATC ((((((....)))))) | -34.7 | 43.2
28 | GGTCCGCCGAAAGGCACC (((..(((....)))))) | -8.71 | 28.3
29 | GCGGTTTTCCGC ((((....)))) | -30.3 | 58.4
30 | GATCCGCACACGGATC ((((((....)))))) | -44.5 | 59.9
31 | GTATCACCGAAAGGTTAC (((..(((....)))))) | -8.26 | 25.8
32 | GATCCTGCCTAGGATC ((((((....)))))) | -43.7 | 54.7
33 | GGATACGAAAGTATTCC ((((((....))).))) | -22.8 | 42.9
34 | GAGGTGAAAACCTC (((((....))))) | -22.7 | 53.3
35 | GAGTGTGCGAAAGCACTC (((..(((....)))))) | -9.39 | 37.8
36 | GATCTGGAGCAGATC ((((((...)))))) | -28.1 | 45.4
37 | GCTGTGCGAAAGCTCTGC ((.(.((....)).).)) | -22.1 | 44.6
38 | GTCTACGGAAACGCAGAC ((((.((....)).)))) | -35 | 45.1
39 | GCGAATGGAAACGTTTGC ((.((.(....).)).)) | -30.7 | 36
40 | GGAGGTGGAAACGCCTCC (((((.(....).))))) | -50 | 57.2
41 | GGTCGGGGAAACCCGATC (.(((((....))))).) | -32 | 56.7
42 | GAATGGGCGAAAGCCTTC (((..(((....)))))) | -6.79 | 32
43 | GAGACGGGAAACCATCTC ((((.((....)).)))) | -24.5 | 36.8
44 | GCTAGCGAAAGCTTAAGC ((((((....)))..))) | -16.9 | 43.2
45 | GATAGCGAAAGCTGAATC ((((((....)))..))) | -10.9 | 27
46 | GATCTGATCACAGATC ((((((....)))))) | -36.8 | 50.4

Row | Sequence | folding enthalpy [1] [kcal/mol] | Tm [2] [°C]
47 | GAGGTGGGAAACCATCTC (((.(((....))).))) | -31.3 | 47.7
48 | CGTGCGGAAACGCTGACG ((((((....)))..))) | -21.2 | 42.5
49 | GATCGGAATCCCGATC ((((((....)))))) | -36.3 | 53.9
50 | GATCTCGTAAGAGATC ((((((....)))))) | -35.3 | 68.4
51 | GACGCTGGAAACAACGTC ((((.((....)).)))) | -39.4 | 45.5
52 | GATGGCGGAAACGCTGTC ((..(((....)))..)) | -17.1 | 44
53 | GTGCACGGAAACGTGTAC ((.((((....)))).)) | -41.8 | 55.8
54 | TTGCGGAAACGCAA (((((....))))) | -18.1 | 57.6
55 | GGACGCGAAAGCGCCTCC ((((((....)))..))) | -11.6 | 60.2
56 | GCGTCTGACGC ((((...)))) | -24.1 | 56.7
57 | GATCCGAGTGCGGATC ((((((....)))))) | -40.6 | 59.1
58 | GTCATCGAAAGATGTGAC ((((((....)))..))) | -13.4 | 35.7
59 | GGCCACGAAAGTGCCGCC ((((((....)))..))) | -32 | 59.8
60 | GGAGAAGGAAACTTCCCC ((.((((....)))).)) | -16.8 | 35.2
61 | GCTTGGTCGAAAGACAGC (((..(((....)))))) | -14.8 | 43.2
62 | GCTTAGGGAAACCTAAGC (((((((....))))))) | -34 | 59.8
63 | GTCTCACGAAAGTGGGAC (((.(((....))).))) | -41.5 | 60.3
64 | GACACACGAAAGTGCGTC (((.(((....))).))) | -45.2 | 54.5
65 | GTCGCTCGAAAGAGAGAC (((.(((....))).))) | -42.9 | 58.4
66 | GGTGCCGAAAGGCGTACC ((((((....)))..))) | -15.5 | 48.5
67 | GCTCATGGAAACACGAGC ((((.((....)).)))) | -38.1 | 42.6
68 | GCGGACGGAAACGCCCGC ((((.((....)).)))) | -36.7 | 67.8
69 | GGGGGTGGAAACGCCCCC (((((.(....).))))) | -28.9 | 66.9
